Data published in ChEMBL document CHEMBL5705905, “Pharmacological targeting of kinases MST1 and MST2 augments tissue repair and regeneration” (Sci Transl Med, 2016).
The source made the active and inactive calls. No cut-off for these calls is given here.

How the values were obtained:
[1] = biological target: Serine/threonine-protein kinase BRSK1 (Homo sapiens) (UniProt Q8TDC3); experiment: Inhibition of BRSK1 (unknown origin) assessed as remaining activity at 1 uM by Kinome scan method relative to control
In short: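 Active-site-dependent competition-binding (KINOMEscan) panel of 468 kinases, test compound at 1 μM (from a 10 mM DMSO stock). Read-out is ctrl% = (test signal − positive control signal)/(negative control signal − positive control signal) × 100. DMSO is the negative control (100%) and a control compound is the positive control (0%). Lower ctrl% means tighter binding.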

[2] = biological target: Serine/threonine-protein kinase MRCK gamma (Homo sapiens) (UniProt Q6DT37); experiment: Inhibition of DMPK2 (unknown origin) assessed as remaining activity at 1 uM by Kinome scan method relative to control
[3] = biological target: G protein-coupled receptor kinase 4 (Homo sapiens) (UniProt P32298); experiment: Inhibition of GRK4 (unknown origin) assessed as remaining activity at 1 uM by Kinome scan method relative to control
[4] = biological target: Protein kinase C theta type (Homo sapiens) (UniProt Q04759); experiment: Inhibition of PRKCQ (unknown origin) assessed as remaining activity at 1 uM by Kinome scan method relative to control
[5] = biological target: Serine/threonine-protein kinase Sgk1 (Homo sapiens) (UniProt O00141); experiment: Inhibition of SGK (unknown origin) assessed as remaining activity at 1 uM by Kinome scan method relative to control
[6] = biological target: Serine/threonine-protein kinase WNK2 (Homo sapiens) (UniProt Q9Y3S1); experiment: Inhibition of WNK2 (unknown origin) assessed as remaining activity at 1 uM by Kinome scan method relative to control
[7] = biological target: Aurora kinase B (Homo sapiens, UniProt Q96GD4); experiment: Inhibition of AURKB (unknown origin) in presence of ATP by enzymatic assay
[8] = system: RAW264.7; experiment: Inhibition of MST1/2 (unknown origin) in mouse RAW264.7 cells assessed as H2O2 stimulated MST1/2 autophosphorylation level at 1 to 3 uM by immunoblot analysis; format: cell-based; conditions: dose 1-3 µM
[9] = system: HepG2; experiment: Inhibition of Flag-tagged MST1 Y101F/D109A mutant (unknown origin) in human HepG2 cells assessed as MOB1 phosphorylation level at 3 uM by immunoblot analysis; format: cell-based
[10] = biological target: Serine/threonine-protein kinase 3 (Homo sapiens, UniProt Q13188, D109A/Y101F)
Serine/threonine-protein kinase 3, sequence (Q13188 whole entry Y101F/D109A): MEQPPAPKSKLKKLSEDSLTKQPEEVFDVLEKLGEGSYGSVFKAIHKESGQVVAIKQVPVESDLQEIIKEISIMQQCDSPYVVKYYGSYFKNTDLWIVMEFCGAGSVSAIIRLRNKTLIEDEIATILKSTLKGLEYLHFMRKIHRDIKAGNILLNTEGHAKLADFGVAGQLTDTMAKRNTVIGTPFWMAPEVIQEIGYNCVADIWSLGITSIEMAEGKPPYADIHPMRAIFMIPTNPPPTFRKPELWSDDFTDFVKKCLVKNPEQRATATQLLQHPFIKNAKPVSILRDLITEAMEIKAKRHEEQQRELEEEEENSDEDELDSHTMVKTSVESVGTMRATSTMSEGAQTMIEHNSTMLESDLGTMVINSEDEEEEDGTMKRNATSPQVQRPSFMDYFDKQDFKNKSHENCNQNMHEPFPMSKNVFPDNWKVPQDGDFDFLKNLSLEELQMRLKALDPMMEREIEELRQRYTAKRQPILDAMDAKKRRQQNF

Serine/threonine-protein kinase WNK2 (Homo sapiens), sequence (Q9Y3S1 whole entry): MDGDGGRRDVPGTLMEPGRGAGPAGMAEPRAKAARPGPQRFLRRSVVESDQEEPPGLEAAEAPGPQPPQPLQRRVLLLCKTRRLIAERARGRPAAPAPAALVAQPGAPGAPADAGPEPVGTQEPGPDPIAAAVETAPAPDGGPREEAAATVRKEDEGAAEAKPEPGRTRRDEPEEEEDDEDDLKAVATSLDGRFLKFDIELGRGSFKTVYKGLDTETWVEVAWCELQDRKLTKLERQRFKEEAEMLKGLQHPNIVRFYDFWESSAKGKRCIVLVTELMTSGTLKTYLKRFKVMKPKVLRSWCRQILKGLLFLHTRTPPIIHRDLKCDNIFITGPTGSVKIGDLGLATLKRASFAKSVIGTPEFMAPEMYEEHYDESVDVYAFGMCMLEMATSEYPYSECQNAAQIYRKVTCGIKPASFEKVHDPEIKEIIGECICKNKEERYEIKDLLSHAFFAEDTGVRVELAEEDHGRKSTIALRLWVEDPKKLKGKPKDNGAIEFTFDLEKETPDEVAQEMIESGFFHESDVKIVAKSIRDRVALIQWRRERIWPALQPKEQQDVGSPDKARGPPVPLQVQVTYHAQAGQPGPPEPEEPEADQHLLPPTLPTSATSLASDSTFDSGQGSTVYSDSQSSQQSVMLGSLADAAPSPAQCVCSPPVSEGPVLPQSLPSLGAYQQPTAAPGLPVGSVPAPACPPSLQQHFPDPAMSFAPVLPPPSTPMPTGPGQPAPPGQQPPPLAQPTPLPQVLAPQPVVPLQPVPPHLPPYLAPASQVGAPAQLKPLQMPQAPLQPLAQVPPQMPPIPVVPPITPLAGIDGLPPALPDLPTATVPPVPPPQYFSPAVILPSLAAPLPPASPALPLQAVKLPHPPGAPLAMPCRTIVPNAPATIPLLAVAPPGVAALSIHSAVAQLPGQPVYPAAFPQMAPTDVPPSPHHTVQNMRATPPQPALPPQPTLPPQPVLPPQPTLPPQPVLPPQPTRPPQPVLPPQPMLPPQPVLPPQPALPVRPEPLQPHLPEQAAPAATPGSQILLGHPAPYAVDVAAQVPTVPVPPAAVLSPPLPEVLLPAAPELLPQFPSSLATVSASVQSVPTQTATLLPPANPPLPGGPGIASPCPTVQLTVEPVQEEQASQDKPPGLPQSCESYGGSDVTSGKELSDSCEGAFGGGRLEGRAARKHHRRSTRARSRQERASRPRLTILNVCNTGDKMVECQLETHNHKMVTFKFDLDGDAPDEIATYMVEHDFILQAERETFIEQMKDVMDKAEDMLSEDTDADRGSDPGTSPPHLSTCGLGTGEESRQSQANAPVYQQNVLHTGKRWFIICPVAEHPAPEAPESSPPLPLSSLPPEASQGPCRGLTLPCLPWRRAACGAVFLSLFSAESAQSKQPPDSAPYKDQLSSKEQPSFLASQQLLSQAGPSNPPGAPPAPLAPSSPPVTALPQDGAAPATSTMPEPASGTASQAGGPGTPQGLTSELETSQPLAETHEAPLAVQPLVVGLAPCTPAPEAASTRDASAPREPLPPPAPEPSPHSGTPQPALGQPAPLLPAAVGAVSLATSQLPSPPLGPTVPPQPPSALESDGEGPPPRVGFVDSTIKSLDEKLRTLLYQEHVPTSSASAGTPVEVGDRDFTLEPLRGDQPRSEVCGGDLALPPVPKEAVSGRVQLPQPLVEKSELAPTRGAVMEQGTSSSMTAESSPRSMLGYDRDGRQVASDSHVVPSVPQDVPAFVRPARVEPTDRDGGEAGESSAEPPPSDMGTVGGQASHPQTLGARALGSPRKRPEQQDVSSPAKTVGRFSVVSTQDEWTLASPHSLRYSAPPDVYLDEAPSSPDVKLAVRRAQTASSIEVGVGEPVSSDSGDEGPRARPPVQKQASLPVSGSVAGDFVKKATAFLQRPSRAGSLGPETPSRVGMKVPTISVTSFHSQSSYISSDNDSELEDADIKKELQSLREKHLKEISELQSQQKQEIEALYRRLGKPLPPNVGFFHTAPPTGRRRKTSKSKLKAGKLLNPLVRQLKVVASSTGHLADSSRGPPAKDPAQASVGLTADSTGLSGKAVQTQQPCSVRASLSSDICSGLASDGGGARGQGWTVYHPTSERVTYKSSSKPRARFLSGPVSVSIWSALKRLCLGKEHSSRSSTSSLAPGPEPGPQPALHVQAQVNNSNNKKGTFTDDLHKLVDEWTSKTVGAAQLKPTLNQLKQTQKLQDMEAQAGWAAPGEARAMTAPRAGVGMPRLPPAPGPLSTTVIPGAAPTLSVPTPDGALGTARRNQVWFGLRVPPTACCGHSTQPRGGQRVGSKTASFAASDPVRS
Serine/threonine-protein kinase MRCK gamma (Homo sapiens), sequence (Q6DT37 whole entry): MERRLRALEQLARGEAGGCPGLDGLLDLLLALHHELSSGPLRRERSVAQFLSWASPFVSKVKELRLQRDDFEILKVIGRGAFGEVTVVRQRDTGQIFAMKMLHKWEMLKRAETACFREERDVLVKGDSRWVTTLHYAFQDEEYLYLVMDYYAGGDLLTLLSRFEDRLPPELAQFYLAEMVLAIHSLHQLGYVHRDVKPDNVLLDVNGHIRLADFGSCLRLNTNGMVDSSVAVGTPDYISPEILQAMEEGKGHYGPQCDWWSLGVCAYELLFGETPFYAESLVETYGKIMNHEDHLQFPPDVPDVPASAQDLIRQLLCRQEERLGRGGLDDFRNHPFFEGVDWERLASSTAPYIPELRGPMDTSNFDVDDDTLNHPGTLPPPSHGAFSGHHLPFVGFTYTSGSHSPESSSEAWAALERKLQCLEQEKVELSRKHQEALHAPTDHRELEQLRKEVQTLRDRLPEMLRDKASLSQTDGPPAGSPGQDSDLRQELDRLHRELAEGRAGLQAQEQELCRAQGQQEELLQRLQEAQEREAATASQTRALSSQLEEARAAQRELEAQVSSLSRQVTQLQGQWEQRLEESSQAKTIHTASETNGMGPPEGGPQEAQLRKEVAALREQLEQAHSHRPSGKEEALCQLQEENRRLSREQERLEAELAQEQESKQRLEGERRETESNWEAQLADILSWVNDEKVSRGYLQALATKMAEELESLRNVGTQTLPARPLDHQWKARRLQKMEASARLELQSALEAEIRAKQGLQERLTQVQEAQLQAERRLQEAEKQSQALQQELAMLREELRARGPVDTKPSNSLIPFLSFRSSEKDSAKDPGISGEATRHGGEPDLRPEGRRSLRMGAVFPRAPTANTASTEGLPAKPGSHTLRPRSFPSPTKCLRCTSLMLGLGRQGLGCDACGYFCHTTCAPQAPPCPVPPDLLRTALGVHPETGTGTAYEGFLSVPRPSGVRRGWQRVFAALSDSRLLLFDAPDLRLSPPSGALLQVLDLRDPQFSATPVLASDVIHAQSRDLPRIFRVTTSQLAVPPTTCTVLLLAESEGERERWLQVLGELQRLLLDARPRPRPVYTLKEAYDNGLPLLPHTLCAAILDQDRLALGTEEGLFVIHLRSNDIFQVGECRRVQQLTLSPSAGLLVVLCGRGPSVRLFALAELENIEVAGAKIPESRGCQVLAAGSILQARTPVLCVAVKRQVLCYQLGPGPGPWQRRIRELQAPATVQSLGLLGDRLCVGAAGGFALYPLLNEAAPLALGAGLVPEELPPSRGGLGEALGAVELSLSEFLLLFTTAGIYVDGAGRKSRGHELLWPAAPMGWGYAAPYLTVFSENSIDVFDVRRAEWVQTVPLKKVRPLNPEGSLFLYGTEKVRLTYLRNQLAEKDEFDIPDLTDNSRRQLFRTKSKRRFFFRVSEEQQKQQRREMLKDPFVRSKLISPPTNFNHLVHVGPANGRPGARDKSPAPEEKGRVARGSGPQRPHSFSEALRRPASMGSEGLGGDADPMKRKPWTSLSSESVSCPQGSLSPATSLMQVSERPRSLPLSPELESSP
Aurora kinase B, sequence (Q96GD4 whole entry): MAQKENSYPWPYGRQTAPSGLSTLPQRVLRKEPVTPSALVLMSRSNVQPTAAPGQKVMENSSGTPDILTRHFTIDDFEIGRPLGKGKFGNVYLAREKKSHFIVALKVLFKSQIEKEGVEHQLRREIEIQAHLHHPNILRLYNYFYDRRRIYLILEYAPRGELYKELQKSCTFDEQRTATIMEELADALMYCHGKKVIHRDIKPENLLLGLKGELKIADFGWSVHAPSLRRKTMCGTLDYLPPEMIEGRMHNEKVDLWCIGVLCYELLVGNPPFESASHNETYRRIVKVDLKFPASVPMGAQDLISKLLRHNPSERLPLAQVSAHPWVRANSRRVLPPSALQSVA
Serine/threonine-protein kinase Sgk1 (Homo sapiens), sequence (O00141 whole entry): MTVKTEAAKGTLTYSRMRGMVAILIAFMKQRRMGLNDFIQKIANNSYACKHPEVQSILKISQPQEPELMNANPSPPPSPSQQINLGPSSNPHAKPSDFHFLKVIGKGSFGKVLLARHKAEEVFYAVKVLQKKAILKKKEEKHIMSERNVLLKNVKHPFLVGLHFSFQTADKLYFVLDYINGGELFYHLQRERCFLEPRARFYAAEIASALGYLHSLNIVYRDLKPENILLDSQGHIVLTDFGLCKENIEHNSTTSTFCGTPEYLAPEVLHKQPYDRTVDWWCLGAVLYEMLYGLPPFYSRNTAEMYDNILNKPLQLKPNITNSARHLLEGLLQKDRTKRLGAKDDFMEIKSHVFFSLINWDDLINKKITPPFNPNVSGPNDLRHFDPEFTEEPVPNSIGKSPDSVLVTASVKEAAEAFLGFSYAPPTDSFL

CN1C(=O)c2sccc2N(C)c2nc(Nc3ccc(S(N)(=O)=O)cc3)ncc21
Activity [1]: 96% | Activity [2]: 100% | Activity [3]: 99% | Activity [4]: 99% | Activity [5]: 96% | Activity [6]: 78% | IC50 [7]: 19.1 nM | inhibition [8]: Active | inhibition [9]: Active | IC50 [10]: 1680 nM
